From ChEMBL document CHEMBL2331439 (J Med Chem, 2013)

Assays:
[1] = biological target: Vascular endothelial growth factor receptor 2 (Homo sapiens, UniProt P35968); conditions: 5 uM
[2] = biological target: AMP-activated protein kinase (AMPK) alpha-1/beta-1/gamma-1 (Homo sapiens, UniProt P54619+Q13131+Q9Y478); test: Inhibition of recombinant AMPK A1/B1/G1 (unknown origin) by FRET-based Z'-LYTE assay; format: protein-complex assay
[3] = biological target: Ribosomal protein S6 kinase beta-1 (Homo sapiens, UniProt P23443); test: Inhibition of recombinant RPS6KB1 (unknown origin) at 5 uM by FRET-based Z'-LYTE assay
Ribosomal protein S6 kinase beta-1, sequence (P23443 whole entry, looked up): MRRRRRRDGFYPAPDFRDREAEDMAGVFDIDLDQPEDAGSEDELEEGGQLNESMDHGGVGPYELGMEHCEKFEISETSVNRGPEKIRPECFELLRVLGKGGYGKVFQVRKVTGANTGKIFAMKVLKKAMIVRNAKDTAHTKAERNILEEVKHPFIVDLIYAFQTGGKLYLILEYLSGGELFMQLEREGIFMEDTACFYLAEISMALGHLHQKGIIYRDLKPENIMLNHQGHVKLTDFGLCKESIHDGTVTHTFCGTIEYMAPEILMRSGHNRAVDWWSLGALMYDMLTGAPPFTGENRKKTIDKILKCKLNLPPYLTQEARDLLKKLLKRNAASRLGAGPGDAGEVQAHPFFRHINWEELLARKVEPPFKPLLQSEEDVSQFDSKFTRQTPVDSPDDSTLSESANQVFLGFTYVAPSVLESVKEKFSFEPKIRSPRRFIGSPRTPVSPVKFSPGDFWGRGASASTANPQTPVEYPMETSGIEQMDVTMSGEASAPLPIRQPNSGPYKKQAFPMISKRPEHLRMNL
Summary of the method: (§1)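 Z'-LYTE FRET peptide (coumarin/fluorescein) phosphorylation was followed by protease development. Wells included a protease control for interference with development and a fluorescence control for interference with the FRET read. Values above 100% or below 0% were treated as maximal or no inhibition.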

[4] = biological target: Serine/threonine-protein kinase Chk1 (Homo sapiens) (UniProt O14757); test: Inhibition of recombinant CHEK1 (unknown origin) at 5 uM by FRET-based Z'-LYTE assay
Summary of the method: (§2)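 Single-point panel screen at 5 μM in duplicate. ATP is at the apparent Km of each kinase, and the Z'-LYTE FRET peptide substrate is used. Each point has two control wells: a protease control for interference with development and a fluorescence control for interference with the FRET read-out. Values above 100% are treated as maximal inhibition and values below 0% as none.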

[5] = biological target: Serine/threonine-protein kinase mTOR (Homo sapiens) (UniProt P42345); test: Inhibition of recombinant FRAP1 (unknown origin) at 5 uM by FRET-based Z'-LYTE assay
Summary of the method: as §2

[6] = biological target: RAC-alpha serine/threonine-protein kinase (Homo sapiens, UniProt P31749); test: Inhibition of recombinant AKT1 (unknown origin) by FRET-based Z'-LYTE assay
RAC-alpha serine/threonine-protein kinase, sequence (P31749 whole entry): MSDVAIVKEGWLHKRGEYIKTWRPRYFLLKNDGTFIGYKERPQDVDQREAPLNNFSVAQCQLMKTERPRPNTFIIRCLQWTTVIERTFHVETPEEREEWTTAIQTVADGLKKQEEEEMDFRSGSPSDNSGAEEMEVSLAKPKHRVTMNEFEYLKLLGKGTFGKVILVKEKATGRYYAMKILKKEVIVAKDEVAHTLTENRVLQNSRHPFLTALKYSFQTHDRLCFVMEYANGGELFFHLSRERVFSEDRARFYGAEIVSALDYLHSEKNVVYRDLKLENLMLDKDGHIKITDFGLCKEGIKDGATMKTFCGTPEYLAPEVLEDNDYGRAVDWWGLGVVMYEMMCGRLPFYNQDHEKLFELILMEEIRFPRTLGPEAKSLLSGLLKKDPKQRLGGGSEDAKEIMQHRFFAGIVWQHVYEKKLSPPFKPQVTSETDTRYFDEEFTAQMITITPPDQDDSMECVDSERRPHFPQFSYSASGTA

[7] = biological target: Tyrosine-protein kinase SYK (Homo sapiens) (UniProt P43405); test: Inhibition of recombinant SYK (unknown origin) at 5 uM by FRET-based Z'-LYTE assay
Summary of the method: as §1

[8] = biological target: T1, Serine/threonine-protein kinase Nek1 (Homo sapiens, UniProt Q96PY6); test: Inhibition of recombinant NEK1 (unknown origin) by FRET-based Z'-LYTE assay
T1 sequence (Q96PY6 whole entry): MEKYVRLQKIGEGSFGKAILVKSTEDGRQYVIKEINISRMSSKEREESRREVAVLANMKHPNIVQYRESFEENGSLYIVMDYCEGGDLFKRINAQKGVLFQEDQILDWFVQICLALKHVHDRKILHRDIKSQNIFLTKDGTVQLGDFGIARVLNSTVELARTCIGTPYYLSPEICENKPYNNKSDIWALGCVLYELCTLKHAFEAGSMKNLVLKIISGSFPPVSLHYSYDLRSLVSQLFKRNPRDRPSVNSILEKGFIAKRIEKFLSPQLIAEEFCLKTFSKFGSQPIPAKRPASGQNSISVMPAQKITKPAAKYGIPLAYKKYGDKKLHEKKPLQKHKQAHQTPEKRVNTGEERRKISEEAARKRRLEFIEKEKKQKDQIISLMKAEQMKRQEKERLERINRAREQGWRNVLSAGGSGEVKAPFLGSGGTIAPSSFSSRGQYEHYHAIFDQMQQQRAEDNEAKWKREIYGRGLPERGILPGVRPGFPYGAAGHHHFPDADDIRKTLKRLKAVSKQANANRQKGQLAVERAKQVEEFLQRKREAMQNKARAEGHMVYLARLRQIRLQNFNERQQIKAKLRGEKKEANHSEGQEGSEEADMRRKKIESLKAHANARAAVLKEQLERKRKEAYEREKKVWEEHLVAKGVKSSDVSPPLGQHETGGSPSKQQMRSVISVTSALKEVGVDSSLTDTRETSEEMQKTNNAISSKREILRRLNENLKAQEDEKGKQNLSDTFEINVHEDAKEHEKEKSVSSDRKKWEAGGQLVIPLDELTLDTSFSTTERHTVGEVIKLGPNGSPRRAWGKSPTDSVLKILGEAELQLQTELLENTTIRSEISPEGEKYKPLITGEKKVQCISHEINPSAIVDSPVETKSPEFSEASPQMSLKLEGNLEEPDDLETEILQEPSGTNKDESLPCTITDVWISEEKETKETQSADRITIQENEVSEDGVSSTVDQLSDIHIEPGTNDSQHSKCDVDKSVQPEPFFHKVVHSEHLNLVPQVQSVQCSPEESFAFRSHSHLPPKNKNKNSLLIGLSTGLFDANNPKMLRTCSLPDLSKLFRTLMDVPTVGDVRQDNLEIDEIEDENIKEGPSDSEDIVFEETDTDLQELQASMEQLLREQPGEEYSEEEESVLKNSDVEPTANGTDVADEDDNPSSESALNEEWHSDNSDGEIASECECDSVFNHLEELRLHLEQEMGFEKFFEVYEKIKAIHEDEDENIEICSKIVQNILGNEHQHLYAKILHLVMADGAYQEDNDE

[9] = biological target: Mitogen-activated protein kinase kinase kinase kinase 4 (Homo sapiens) (UniProt O95819); test: Inhibition of recombinant MAP4K4 (unknown origin) at 5 uM by FRET-based Z'-LYTE assay
Mitogen-activated protein kinase kinase kinase kinase 4 (Homo sapiens), sequence (O95819 2-1239 limits assumed): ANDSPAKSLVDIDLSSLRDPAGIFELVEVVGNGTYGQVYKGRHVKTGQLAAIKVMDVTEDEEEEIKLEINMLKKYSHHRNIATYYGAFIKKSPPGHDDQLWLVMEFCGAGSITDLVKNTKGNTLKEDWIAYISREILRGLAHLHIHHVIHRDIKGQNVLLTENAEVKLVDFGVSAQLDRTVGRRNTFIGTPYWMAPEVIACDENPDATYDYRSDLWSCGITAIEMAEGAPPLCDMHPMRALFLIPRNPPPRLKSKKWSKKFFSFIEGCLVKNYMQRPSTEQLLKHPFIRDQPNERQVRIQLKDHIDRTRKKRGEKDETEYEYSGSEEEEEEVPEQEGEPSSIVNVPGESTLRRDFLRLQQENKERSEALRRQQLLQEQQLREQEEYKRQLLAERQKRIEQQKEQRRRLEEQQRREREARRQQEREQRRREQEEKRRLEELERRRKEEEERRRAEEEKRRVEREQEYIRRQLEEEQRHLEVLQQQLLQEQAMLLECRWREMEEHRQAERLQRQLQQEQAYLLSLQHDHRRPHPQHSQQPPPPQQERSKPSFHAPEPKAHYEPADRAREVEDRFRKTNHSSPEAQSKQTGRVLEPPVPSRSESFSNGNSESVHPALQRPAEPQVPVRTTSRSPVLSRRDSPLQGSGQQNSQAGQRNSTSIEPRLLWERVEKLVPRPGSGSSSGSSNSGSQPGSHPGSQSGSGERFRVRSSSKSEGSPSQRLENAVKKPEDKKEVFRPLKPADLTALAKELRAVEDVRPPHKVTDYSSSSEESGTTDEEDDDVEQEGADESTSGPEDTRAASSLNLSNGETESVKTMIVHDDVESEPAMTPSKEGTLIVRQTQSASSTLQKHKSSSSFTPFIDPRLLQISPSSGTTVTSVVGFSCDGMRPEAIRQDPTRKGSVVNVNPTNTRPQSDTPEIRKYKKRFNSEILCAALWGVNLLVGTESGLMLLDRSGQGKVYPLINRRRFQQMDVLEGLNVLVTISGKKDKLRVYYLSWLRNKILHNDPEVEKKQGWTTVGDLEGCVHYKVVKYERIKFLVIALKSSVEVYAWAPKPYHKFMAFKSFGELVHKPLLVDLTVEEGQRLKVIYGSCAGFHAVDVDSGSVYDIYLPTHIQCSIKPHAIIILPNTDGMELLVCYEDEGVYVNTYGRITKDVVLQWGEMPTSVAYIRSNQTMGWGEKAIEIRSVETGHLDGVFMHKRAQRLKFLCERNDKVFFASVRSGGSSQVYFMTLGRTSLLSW
Summary of the method: as §2

[10] = biological target: Dual specificity tyrosine-phosphorylation-regulated kinase 3 (Homo sapiens) (UniProt O43781); test: Inhibition of recombinant DYRK3 (unknown origin) at 5 uM by FRET-based Z'-LYTE assay
Dual specificity tyrosine-phosphorylation-regulated kinase 3 (Homo sapiens), sequence (O43781 whole entry): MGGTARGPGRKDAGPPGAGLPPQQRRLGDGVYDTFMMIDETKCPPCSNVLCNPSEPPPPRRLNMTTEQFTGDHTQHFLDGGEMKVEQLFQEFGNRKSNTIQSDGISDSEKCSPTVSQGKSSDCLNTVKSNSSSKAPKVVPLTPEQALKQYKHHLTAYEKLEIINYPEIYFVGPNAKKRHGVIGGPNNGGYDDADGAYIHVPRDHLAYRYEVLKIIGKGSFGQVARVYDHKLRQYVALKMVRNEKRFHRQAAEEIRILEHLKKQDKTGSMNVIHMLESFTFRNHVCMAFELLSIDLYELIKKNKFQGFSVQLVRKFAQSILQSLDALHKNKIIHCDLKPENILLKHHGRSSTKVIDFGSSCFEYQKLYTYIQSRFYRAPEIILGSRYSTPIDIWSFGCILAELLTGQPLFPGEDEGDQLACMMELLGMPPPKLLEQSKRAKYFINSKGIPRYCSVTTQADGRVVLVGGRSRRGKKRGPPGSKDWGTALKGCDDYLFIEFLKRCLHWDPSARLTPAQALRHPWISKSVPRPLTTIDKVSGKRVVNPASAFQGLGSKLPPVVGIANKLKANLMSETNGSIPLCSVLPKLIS
Summary of the method: as §2

[11] = biological target: Dual specificity mitogen-activated protein kinase kinase 1 (Homo sapiens, UniProt Q02750); test: Inhibition of recombinant MEK1 (unknown origin) by cascade reaction assay
[12] = biological target: Mitogen-activated protein kinase 14 (Homo sapiens, UniProt Q16539); test: Inhibition of recombinant MAPK14 (unknown origin) by FRET-based Z'-LYTE assay
[13] = biological target: Glycogen synthase kinase-3 beta (Homo sapiens) (UniProt P49841); test: Inhibition of recombinant GSK3B (unknown origin) at 5 uM by FRET-based Z'-LYTE assay
Summary of the method: as §2

[14] = biological target: Cyclin-dependent kinase 2/cyclin A (Homo sapiens) (UniProt P24941+P20248+P78396); test: Inhibition of recombinant CDK2/cyclin A (unknown origin) at 5 uM by FRET-based Z'-LYTE assay; format: protein-complex assay
Summary of the method: as §2

[15] = biological target: Rho-associated protein kinase 1 (Homo sapiens) (UniProt Q13464); test: Inhibition of recombinant ROCK1 (unknown origin) at 5 uM by FRET-based Z'-LYTE assay
Summary of the method: as §1

[16] = biological target: High affinity nerve growth factor receptor (Homo sapiens) (UniProt P04629); test: Inhibition of recombinant NTRK1 (unknown origin) at 5 uM by FRET-based Z'-LYTE assay
High affinity nerve growth factor receptor (Homo sapiens), sequence (P04629 33-796 limits assumed): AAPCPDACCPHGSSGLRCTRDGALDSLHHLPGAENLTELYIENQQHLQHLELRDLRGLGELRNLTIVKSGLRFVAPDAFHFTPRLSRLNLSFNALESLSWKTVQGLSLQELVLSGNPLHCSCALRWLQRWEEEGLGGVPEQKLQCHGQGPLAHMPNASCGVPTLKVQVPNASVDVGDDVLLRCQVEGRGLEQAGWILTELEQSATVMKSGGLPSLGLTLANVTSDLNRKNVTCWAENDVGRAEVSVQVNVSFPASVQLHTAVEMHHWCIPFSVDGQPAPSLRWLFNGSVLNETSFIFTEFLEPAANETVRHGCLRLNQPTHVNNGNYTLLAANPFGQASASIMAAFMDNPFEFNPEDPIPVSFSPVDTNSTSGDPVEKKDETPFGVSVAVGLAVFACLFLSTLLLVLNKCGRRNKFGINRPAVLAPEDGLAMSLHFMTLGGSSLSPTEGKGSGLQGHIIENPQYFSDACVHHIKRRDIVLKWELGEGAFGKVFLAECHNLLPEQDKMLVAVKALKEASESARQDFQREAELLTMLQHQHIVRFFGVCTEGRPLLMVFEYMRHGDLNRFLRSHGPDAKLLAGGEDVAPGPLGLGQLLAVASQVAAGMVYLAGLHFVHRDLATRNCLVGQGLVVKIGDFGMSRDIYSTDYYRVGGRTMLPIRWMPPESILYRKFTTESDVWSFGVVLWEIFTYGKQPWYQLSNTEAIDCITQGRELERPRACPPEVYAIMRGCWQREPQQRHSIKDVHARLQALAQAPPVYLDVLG
Summary of the method: as §2

[17] = biological target: Inhibitor of nuclear factor kappa-B kinase subunit epsilon (Homo sapiens) (UniProt Q14164); test: Inhibition of recombinant IKBKE (unknown origin) at 5 uM by FRET-based Z'-LYTE assay
Summary of the method: as §2

[18] = biological target: Epidermal growth factor receptor (Homo sapiens) (UniProt P00533); test: Inhibition of recombinant EGFR (unknown origin) at 5 uM by FRET-based Z'-LYTE assay
Epidermal growth factor receptor (Homo sapiens), sequence (P00533 whole entry): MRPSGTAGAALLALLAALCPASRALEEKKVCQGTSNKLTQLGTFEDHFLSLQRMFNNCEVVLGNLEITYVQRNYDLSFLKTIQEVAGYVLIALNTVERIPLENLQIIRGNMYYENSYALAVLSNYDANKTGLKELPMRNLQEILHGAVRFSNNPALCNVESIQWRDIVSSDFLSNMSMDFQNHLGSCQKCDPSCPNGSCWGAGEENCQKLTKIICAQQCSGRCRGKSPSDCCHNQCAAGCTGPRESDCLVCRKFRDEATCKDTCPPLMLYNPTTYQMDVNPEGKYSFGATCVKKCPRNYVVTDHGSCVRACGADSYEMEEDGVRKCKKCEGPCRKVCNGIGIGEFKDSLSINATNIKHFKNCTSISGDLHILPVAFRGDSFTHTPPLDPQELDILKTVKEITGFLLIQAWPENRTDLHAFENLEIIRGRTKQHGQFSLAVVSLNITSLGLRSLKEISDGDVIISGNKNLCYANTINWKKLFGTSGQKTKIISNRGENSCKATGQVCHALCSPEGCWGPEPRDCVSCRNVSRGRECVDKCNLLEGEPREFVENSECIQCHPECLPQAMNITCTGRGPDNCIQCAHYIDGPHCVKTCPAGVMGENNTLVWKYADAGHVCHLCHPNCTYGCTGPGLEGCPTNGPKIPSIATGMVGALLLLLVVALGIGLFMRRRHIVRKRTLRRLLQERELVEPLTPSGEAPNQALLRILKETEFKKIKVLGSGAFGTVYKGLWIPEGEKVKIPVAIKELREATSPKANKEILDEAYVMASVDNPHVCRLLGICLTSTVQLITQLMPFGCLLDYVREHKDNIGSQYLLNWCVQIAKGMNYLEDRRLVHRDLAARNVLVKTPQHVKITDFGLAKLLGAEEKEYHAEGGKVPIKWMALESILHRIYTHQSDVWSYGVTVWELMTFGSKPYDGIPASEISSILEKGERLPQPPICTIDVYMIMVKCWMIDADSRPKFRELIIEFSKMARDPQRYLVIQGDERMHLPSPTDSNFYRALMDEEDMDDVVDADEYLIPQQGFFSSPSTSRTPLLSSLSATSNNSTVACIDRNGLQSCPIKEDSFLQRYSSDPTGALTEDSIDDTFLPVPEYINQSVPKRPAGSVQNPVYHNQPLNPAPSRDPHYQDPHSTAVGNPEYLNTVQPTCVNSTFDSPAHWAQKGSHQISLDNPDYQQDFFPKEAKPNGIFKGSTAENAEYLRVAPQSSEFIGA
Summary of the method: as §2

[19] = biological target: RAC-beta serine/threonine-protein kinase (Homo sapiens, UniProt P31751); test: Inhibition of recombinant AKT2 (unknown origin) by FRET-based Z'-LYTE assay

O=C1/C(=C/c2ccccn2)CNC/C1=C\c1ccccn1
inhibition [1]: 89% | IC50 [2]: 1500 nM | inhibition [3]: 101% | inhibition [4]: 90% | inhibition [5]: -5% | IC50 [6]: 20 nM | inhibition [7]: 45% | IC50 [8]: 500 nM | inhibition [9]: 72% | inhibition [10]: 48% | IC50 [11]: 1100 nM | IC50 [12]: 35000 nM | inhibition [13]: 17% | inhibition [14]: 1% | inhibition [15]: 58% | inhibition [16]: 25% | inhibition [17]: 15% | inhibition [18]: -9% | IC50 [19]: 20 nM
